Results pooled from the literature.
Lines come from different studies, so protocols differ. pEC50, pIC50, pKd, pKi: −log10 of the molar value.
gyrB: DNA gyrase subunit B (gyrB, Escherichia coli, UniProt P0AES6)
CA9: Carbonic anhydrase 9 (CA9, Homo sapiens, UniProt Q16790)
Adora1: Adenosine receptor A1 (Adora1, Rattus norvegicus, UniProt P25099)
Melanocortin receptor 5: Melanocortin receptor 5 (Mus musculus, UniProt P41149)
PKN1: Serine/threonine-protein kinase N1 (PKN1, Homo sapiens, UniProt Q16512)
GRM4: Metabotropic glutamate receptor 4 (GRM4, Homo sapiens, UniProt Q14833)

CNc1cccc2cc(C(=O)NCc3ccc(C(=O)O)cc3)c(=O)[nH]c12
pKd (gyrB; binding; ITC): 8.03

NS(=O)(=O)c1cccc(NC(=O)CCN2CCC(c3cccc4[nH]ccc34)CC2)c1
pIC50 (CA9; enzyme activity; inhibitor): 4.96

CCS(=O)(=O)Nc1ccc(Nc2c3ccccc3nc3cc(NC(=O)CCCC[C@@H]4SC[C@@H]5NC(=O)N[C@@H]54)ccc23)c(OC)c1
pKd (Lymphocyte antigen 6K (Homo sapiens, UniProt Q17RY6); binding; SPR): 5.33

NS(=O)(=O)c1ccc(NC(=O)C(Cc2c[nH]c3ccccc23)NC(=O)c2cccs2)cc1 (centres unmarked)
pIC50 (CA9; enzyme activity; inhibitor): 7.43

CO[C@@]1(NC(=O)C2SC(=C(C(N)=O)C(=O)O)S2)C(=O)N2C(C(=O)O)=C(CSc3nnnn3C)CS[C@@H]21 (some centres unmarked)
pKd (Phosphatidylethanolamine-binding protein 1 (Homo sapiens, UniProt P30086); binding): 4.45

CCC(C)N1CCCn2c1nc1c2c(=O)n(C)c(=O)n1C (centres unmarked)
pKi (Adora1; ligand displacement; radioligand; cell membranes): ≤ 4.60

NS(=O)(=O)c1cc(C(=O)Nc2ccc(NC(=O)CCN3CCCCC3)cc2)ccc1Cl
pIC50 (CA9; enzyme activity; inhibitor): 6.80

CSCC[C@H](NC(=O)[C@@H](NC(=O)[C@@H](N)Cc1ccc(O)cc1)C(C)C)C(=O)NCC(=O)N[C@@H](Cc1c[nH]cn1)C(=O)N[C@@H](Cc1ccccc1)C(=O)N[C@@H](CCCNC(=N)N)C(=O)N[C@@H](Cc1c[nH]c2ccccc12)C(=O)N[C@@H](CC(=O)O)C(=O)N[C@@H](CCCNC(=N)N)C(=O)O
pEC50 (Melanocortin receptor 5; reporter gene; agonist): 7.21

CCCCN1CCCn2c1nc1c2c(=O)n(CCC)c(=O)n1CCC
pKi (Adora1; ligand displacement; radioligand; cell membranes): 6.55

CNc1cccc2cc(C(=O)NCc3cccc(C(=O)O)c3)c(=O)[nH]c12
pKd (gyrB; binding; ITC): 6.41

CN(c1ccccc1CNc1nc(Nc2ccc3c(c2)CC(=O)N3)ncc1C(F)(F)F)S(C)(=O)=O
pIC50 (PKN1; enzyme activity; inhibitor): 6.89

Cc1ccc(C)c(OCCCC(C)(C)C(=O)O)c1
pEC50 (Peroxisome proliferator-activated receptor alpha (Ppara, Mus musculus, UniProt P23204); reporter gene; agonist; luciferase): 3.95

O=C(Nc1ccc(N2C(=O)c3ccccc3C2=O)c(Cl)c1)c1ncccc1O
pEC50 (GRM4; calcium signal; agonist): 6.89

CCCCCC(C)N1CCCn2c1nc1c2c(=O)n(C)c(=O)n1C (centres unmarked)
pKi (Adora1; ligand displacement; radioligand; cell membranes): < 4.60

N=C(N)NCCC[C@H](NC(=O)[C@H](CC(=O)O)NC(=O)[C@H](Cc1c[nH]c2ccccc12)NC(=O)[C@H](CCCNC(=N)N)NC(=O)[C@@H](N)Cc1ccccc1)C(=O)N[C@@H](Cc1ccccc1)C(=O)NCC(=O)O
pEC50 (Melanocortin receptor 5; reporter gene; agonist): 4.87

Cc1cc(C(=O)Nc2ccccc2C(=O)NCc2cn(C)nn2)c(C)n1Cc1ccc(S(N)(=O)=O)cc1
pIC50 (CA9; enzyme activity; inhibitor): 7.41

Cc1cccnc1C(=O)Nc1ccc(N2C(=O)c3ccccc3C2=O)c(Cl)c1
pEC50 (GRM4; calcium signal; agonist): < 5.00

CSCC[C@H](NC(=O)[C@@H](NC(=O)[C@@H](N)Cc1ccc(O)cc1)C(C)C)C(=O)NCC(=O)N[C@@H](Cc1c[nH]cn1)C(=O)N[C@@H](Cc1ccccc1)C(=O)N[C@@H](CCCNC(=N)N)C(=O)N[C@@H](Cc1c[nH]c2ccccc12)C(=O)O
pEC50 (Melanocortin receptor 5; reporter gene; agonist): 6.15

NS(=O)(=O)c1ccc(NC(=O)NCc2cccc(NC(=O)C3CC3)c2)cc1
pIC50 (CA9; enzyme activity; inhibitor): 7.26

O=C(O)c1cccc(NC(=O)c2cc3ccccc3[nH]c2=O)c1
pKd (gyrB; binding; ITC): 5.15

N=C(N)NCCC[C@H](NC(=O)[C@H](CC(=O)O)NC(=O)[C@H](Cc1c[nH]c2ccccc12)NC(=O)[C@H](CCCNC(=N)N)NC(=O)[C@@H](N)Cc1ccccc1)C(=O)N[C@@H](Cc1ccccc1)C(=O)O
pEC50 (Melanocortin receptor 5; reporter gene; agonist): 5.17

CN(Cc1ccc(C(=O)O)cc1NC(=O)c1cc2ccccc2[nH]c1=O)C1CCCCC1
pKd (gyrB; binding; ITC): 5.41

N=C(N)NCCC[C@H](NC(=O)[C@H](CC(=O)O)NC(=O)[C@H](Cc1c[nH]c2ccccc12)NC(=O)[C@H](CCCNC(=N)N)NC(=O)[C@H](Cc1ccccc1)NC(=O)[C@@H](N)Cc1c[nH]cn1)C(=O)N[C@@H](Cc1ccccc1)C(=O)NCC(=O)O
pEC50 (Melanocortin receptor 5; reporter gene; agonist): 6.12

NS(=O)(=O)c1ccc(NC(=S)N2CCN(C(=O)c3ccco3)CC2)cc1
pIC50 (CA9; enzyme activity; inhibitor): 7.43

C=CCN1CCCn2c1nc1c2c(=O)n(C)c(=O)n1C
pKi (Adora1; ligand displacement; radioligand; cell membranes): 5.36

NS(=O)(=O)c1cc(CNC(=O)N(Cc2ccc(O)cc2)CC2CC2)ccc1F
pIC50 (CA9; enzyme activity; inhibitor): 5.92

Cc1cnc(-c2ccc(-c3ccc(NC(=O)Nc4c(F)cc(F)cc4F)cc3F)c3c2C(=O)NC3)[nH]1
pKd (Serine/threonine-protein kinase 26 (STK26, Homo sapiens, UniProt Q9P289); binding; competition with immobilised ligand): 8.09

CCCN1CCN(c2ccc(-c3cncc(Cl)c3N3CCC4(CCNC4=O)CC3)cc2)CC1
pKd (NUAK family SNF1-like kinase 2 (NUAK2, Homo sapiens, UniProt Q9H093); cell-free assay; lysate): 4.63

CC(C)CC(C)N1CCCn2c1nc1c2c(=O)n(C)c(=O)n1C (centres unmarked)
pKi (Adora1; ligand displacement; radioligand; cell membranes): < 4.60

CCCC[C@H](NC(=O)[C@@H](NC(=O)[C@@H](N)Cc1ccc(O)cc1)C(C)C)C(=O)NCC(=O)N[C@@H](Cc1c[nH]cn1)C(=O)N[C@@H](Cc1ccccc1)C(=O)N[C@@H](CCCNC(=N)N)C(=O)N[C@H](Cc1c[nH]c2ccccc12)C(=O)N[C@@H](CC(=O)O)C(=O)N[C@@H](CCCNC(=N)N)C(=O)N[C@@H](Cc1ccccc1)C(=O)NCC(=O)O
pEC50 (Melanocortin receptor 5; reporter gene; agonist): 8.00

O=S(=O)(NCCNC/C=C/c1ccc(Br)cc1)c1cccc2cnccc12
pIC50 (PKN1; enzyme activity; inhibitor): 6.81

N=C(N)NCCC[C@H](NC(=O)[C@@H](N)CC(=O)O)C(=O)N[C@@H](Cc1ccccc1)C(=O)O
pEC50 (Melanocortin receptor 5; reporter gene; agonist): < 4.00

O=C(O)c1cccc(CCNC(=O)c2cc3ccccc3[nH]c2=O)c1
pKd (gyrB; binding; ITC): 5.85

CSCC[C@H](NC(=O)[C@@H](NC(=O)[C@@H](N)Cc1ccc(O)cc1)C(C)C)C(=O)NCC(=O)N[C@@H](Cc1c[nH]cn1)C(=O)N[C@@H](Cc1ccccc1)C(=O)N[C@@H](CCCNC(=N)N)C(=O)N[C@@H](Cc1c[nH]c2ccccc12)C(=O)N[C@@H](CC(=O)O)C(=O)O
pEC50 (Melanocortin receptor 5; reporter gene; agonist): 7.14

Cc1ccc(S(N)(=O)=O)c(C(=O)Nc2ccc(NC(=O)NCC3CCCO3)cc2)c1 (centres unmarked)
pIC50 (CA9; enzyme activity; inhibitor): 5.10
